Screens: PubChem BioAssay, several laboratories
Myeloid diff MLP: promotes myeloid progenitor differentiation; calls only at 10 µM; AID 624256; 360,000 tested, 1% active; ER-HoxA9 myeloid progenitors, lysozyme-GFP differentiation, flow cytometry;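 active = normalized GFP-positive differentiation at or above the plate's own cutoff, the solvent-only control mean plus 3 SD; inconclusive = no clear call, values can overlap the other calls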;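 note: cells exposed to compound for four days before flow analysis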
Vif imaging: inhibitors of HIV Vif. HEK293T cells, Vif self-association by quenched fluorescence, imaging, 24 h. inhibition, % at 7.49 µM. 340,000 tested, 0.35% active; in the data active = inhibition above about 50%, passing the limit was not always enough; inconclusive = no clear call, values can overlap the other calls; inactive = below about 31%
Pemphigus Ab inh: blocks pemphigus antibody binding to human desmoglein-3 | P32926 | DSG3-coupled beads, scFv-anti-DSG3-GFP binding, flow cytometry; stronger effect = lower value | binding (percent of control), % at 10 µM | 310,000 tested, 0.48% active;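 active = binding more than 3 SD below its plate's average and above zero; inconclusive = below that plate limit but binding exactly zero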;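 note: hits lower antibody fragment binding to DSG3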
Target sequence (P32926 whole entry, looked up, the tested form may be a part): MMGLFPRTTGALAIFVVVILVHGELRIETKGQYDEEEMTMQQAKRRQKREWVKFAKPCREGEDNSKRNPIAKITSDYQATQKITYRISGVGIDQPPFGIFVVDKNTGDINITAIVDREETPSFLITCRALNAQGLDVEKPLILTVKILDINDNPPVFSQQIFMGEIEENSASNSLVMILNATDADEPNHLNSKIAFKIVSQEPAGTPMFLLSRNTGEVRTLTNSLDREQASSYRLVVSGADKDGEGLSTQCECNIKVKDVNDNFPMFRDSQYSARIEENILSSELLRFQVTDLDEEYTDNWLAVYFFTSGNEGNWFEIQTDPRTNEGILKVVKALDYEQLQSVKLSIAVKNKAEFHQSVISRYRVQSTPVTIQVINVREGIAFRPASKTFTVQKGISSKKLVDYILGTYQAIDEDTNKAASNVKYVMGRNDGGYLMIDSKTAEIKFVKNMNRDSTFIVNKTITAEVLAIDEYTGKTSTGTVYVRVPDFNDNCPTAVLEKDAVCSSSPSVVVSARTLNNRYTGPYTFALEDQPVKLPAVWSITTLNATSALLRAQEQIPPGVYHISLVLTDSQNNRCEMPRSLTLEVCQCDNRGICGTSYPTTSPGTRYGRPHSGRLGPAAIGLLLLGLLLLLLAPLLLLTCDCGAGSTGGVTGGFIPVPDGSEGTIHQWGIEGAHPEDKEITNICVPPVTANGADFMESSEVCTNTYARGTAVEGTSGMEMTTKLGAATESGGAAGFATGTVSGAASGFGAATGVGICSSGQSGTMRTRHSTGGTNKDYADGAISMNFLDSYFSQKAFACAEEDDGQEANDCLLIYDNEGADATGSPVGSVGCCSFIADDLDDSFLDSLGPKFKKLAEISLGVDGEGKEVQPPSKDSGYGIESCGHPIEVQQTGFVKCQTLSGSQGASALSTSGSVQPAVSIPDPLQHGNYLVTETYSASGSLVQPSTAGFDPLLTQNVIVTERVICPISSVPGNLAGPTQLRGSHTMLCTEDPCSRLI
T cell modulator: T cell immune modulation candidate | 2C CD8+ T cell-vesicle binding, flow cytometry; stronger effect = lower value | response (vesicle binding), % at 7 µM | 330,000 tested, 0.068% active | AID 2052;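 active = response, share of CD8 T cells binding vesicles, and their 90th percentile fluorescence all below set limits, cut at about 80% in these data, passing the limit was not always enough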;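 note: values below 100% mean blocked vesicle binding to the CD8+ T cells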
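Material: murine 2C transgenic CD8+ T lymphocytes / Also added: QL9-peptide-loaded Drosophila micro-vesicles bearing Ld, ICAM-1 and B7-1 / Schedule: binding step 1.5 h, 37 °C, antibody labelling 20 min, ice / Signal: flow cytometry, PE anti-B7-1 (FL2) versus Alexa647 anti-CD8 (FL8), PFA-fixed / Evaluation: percent CD8+ FL2 mean versus row control / Benchmarks: naked versus QL9-loaded vesicles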
The depositor's hits bear a star; i = inactive; ? = inconclusive; . = no result given; + = active, no number; ! = a repeat was not active. This is a sample that favours compounds with a hit; in the whole collection about 1.7% have one here.

SMILES	Myeloid diff MLP	Vif imaging	Pemphigus Ab inh	T cell modulator
O=C(CSCc1ccc(F)cc1)N1CCN(c2ccc(F)cc2)CC1	i	-15	107	362
Cc1c(C(=O)OCC(=O)NCc2ccco2)oc2ccccc12	i	-2	.	65*
Cc1oc(-c2ccc(Cl)cc2)nc1CN1CCCC(C(=O)N2CCOCC2)C1 (stereo unspecified)	i	-7	100	400
CC[C@]12C(=O)N(C)C[C@H]([C@@H]3C(=O)N(C)C(=O)[C@@H]31)N2C(=O)c1ccc(F)cc1	i	-1	102	.
NC(=S)N/N=C/c1cc([N+](=O)[O-])ccc1Cl	i	-9	103	392
N#Cc1cc(Sc2ccccn2)c(Sc2ccccn2)cc1C#N	?	-4	73*	159
CCOC(=O)c1c(C)[nH]c(-c2csc(C)n2)c1C	i	-3	60	296
CCOc1ccc(/C=N/n2c(C)nc3ccccc3c2=O)cc1	i	-7	68*	254
Cc1ccc(Nc2nc(N)nc(CSc3nnc(-c4ccncc4)o3)n2)cc1	i	83*	86	276
CCOc1ccc(CCNC(=O)C2CCCN(S(=O)(=O)N3CC(C)CC(C)C3)C2)cc1OCC (stereo unspecified)	i	16	100	84
CC1(C(=O)O)CCCN1C(=O)c1cccc(C(F)(F)F)c1 (stereo unspecified)	i	11	.	.
CCn1nc(C)cc1-c1nnc(Sc2ncc([N+](=O)[O-])s2)n1C	?	6	100	85
O=C(Nc1ccccc1Cl)Nc1ccnn1C1CCN(C(=O)C2CCOC2)CC1 (stereo unspecified)	i	2	97	.
CCOC(=O)c1cc2occc2n1CC(=O)N1CCOCC1	i	60*	99	294
CCCc1[nH]n(-c2ccc(F)cc2)c(=O)c1C=NCC1CCCO1 (stereo unspecified)	i	6	97	830
CCNC(=O)C1CCCN(Cc2cc(-c3ccccc3)on2)CC1 (stereo unspecified)	i	-6	.	.
COc1cccc(/C=N/NC(=O)c2oc3nc(-c4ccccc4)cc(-c4ccco4)c3c2N)c1	i	-2	99	828
COc1ccc(C(CC(=O)N2CCCCC2)c2c(O)cc(OC)cc2OC)cc1 (stereo unspecified)	i	-8	99	.
CC(C)n1c(CNC(=O)c2ccccc2F)nnc1SCC(=O)NC1CCCCC1	i	53*	99	.
O=c1oc2ccccc2cc1-c1csc(Cc2nc(-c3ccc(Cl)cc3)cs2)n1	i	-6	96	266
O=Cc1s/c(=N\S(=O)(=O)c2ccccc2)n(CCCCl)c1Cl	?	57*	100	.
CC(C)(O)C#Cc1ccc(C(=O)N2CCCC(CNS(=O)(=O)c3cccs3)C2)o1 (stereo unspecified)	+	9	101	463
NS(=O)(=O)c1ccc2nc(NC(=O)c3ccc4ncsc4c3)sc2c1	i	-7	.	227
CCN1C(=O)C(=CC=CN(C)c2ccccc2)SC1=S	+	44	151	.
Cc1cc2c(SCC(=O)Nc3cccc(O)c3)ncnc2s1	+	-5	376	.
SMILES	Myeloid diff MLP	Vif imaging	Pemphigus Ab inh	T cell modulator
COc1ccc(-n2c(C)cc(C(=O)COC(=O)Cc3n[nH]c(=O)c4ccccc34)c2C)cc1	?	-11	93	159
O=C(O)Cc1sc(NC2CCCCC2)nc1-c1ccc(Cl)cc1	+	-1	98	318
Cc1c(S(=O)(=O)c2ccccn2)c(N)n(Cc2ccccc2)c1C	i	-3	99	798
COC(=O)c1ccc(NCc2c(O)ccc(O)c2Br)cc1Cl	i	70*	94	.
O=C(CSc1nnnn1-c1cccc(F)c1)Nc1nc2ccccc2s1	i	49	11*	160
Cc1cc(C)c(C)c(S(=O)(=O)N2CCC(C(=O)Nc3ccccc3N3CCOCC3)CC2)c1C	i	0	1.0*	783
CCc1nc2c(OCc3ccc(Cl)cc3)cccn2c1N(C=O)Cc1ccc(OC)cc1	i	-11	.	.
Cc1cc(=O)oc2cc(OCc3ccccc3)ccc12	+	11	116	i
COC(=O)c1cnc(Nc2nc(C(N)c3ccccc3Cl)cs2)nc1C(F)(F)F (stereo unspecified)	i	-11	.	.
CNC(=O)C[C@@H]1C(=O)N(C2CCCCC2)CC1(C)C	+	4	104	.
COc1ccc(C2CC(=O)Oc3cc(O)ccc32)cc1 (stereo unspecified)	i	5	100	.
S=c1nc(-c2ccccn2)c(-c2ccccn2)n[nH]1	i	3	.	.
Cc1ccc(S(=O)(=O)N2[C@@H](c3ccc(Cl)c(Cl)c3)C(C(=O)O)=C[C@H]2CC2CCCC2)cc1	i	-1	105	374
COc1ccc(C(C)(NC(C)=O)c2nc(/C=C/c3ccccc3)cs2)cc1 (stereo unspecified)	i	-10	.	.
O=[N+]([O-])c1ccc(Cl)c(/C=N/n2c(-c3ccncc3)n[nH]c2=S)c1	+	-1	.	500
CCCCN1C(=O)C(CC(=O)NCCCN(C)C)CC(C(=O)N2CCCCCC2)=C1C (stereo unspecified)	i	.	.	.
Cc1ccc(/C=N/NC(=O)c2cccc(S(=O)(=O)Nc3ccccc3Cl)c2)o1	i	-4	95	201
O=C(CN1CCN(S(=O)(=O)c2ccc(F)cc2)CC1)Nc1ccc(F)cc1F	+	9	108	326
COc1ccccc1N1C(N)=NC(N)=NC1(C)C	+!	3	107	228
CCOc1ccc2c(c1)C(NC(C)=O)C(=O)N2CCN1CCOCC1 (stereo unspecified)	i	-3	81*	152
Clc1ccc(-c2cc(-c3nnc4n3CCCCC4)c3ccccc3n2)cc1	+	-8	98	156
Cn1ccsc1=NC(=O)c1ccc([N+](=O)[O-])o1	+	-5	102	316
CSc1nc(Cc2ccccc2)cc(=O)[nH]1	i	8	61*	79
NS(=O)(=O)c1cccc(NC(=O)COC(=O)CNC(=O)c2ccc(-c3ccccc3)cc2)c1	i	-2	95	442
CC1(C)CC(=O)C2=C(C1)N(Cc1ccco1)C(=O)NC2(C(F)(F)F)C(F)(F)F	i	54*	101	253
SMILES	Myeloid diff MLP	Vif imaging	Pemphigus Ab inh	T cell modulator
N#Cc1c(N)nc(N)nc1Nc1ccc(Br)cc1	i	-4	90	221
COC(=O)[C@H]1C[C@@]2(O)CN(S(=O)(=O)c3ccc(C)cc3)C[C@@]2(OC(=O)NCc2ccccc2F)C[C@H]1C(=O)OC	+	6	109	.
COc1ccc(C)cc1S(=O)(=O)NCc1ccccn1	i	19	96	.
O=C(CCCCn1ccc(=O)[nH]c1=O)Nc1ccc(O)c(C(=O)O)c1	i	78*	96	.
Cc1c(NC(=O)C(C)OC(=O)c2cc(Cl)nc(Cl)c2)c(=O)n(-c2ccccc2)n1C (stereo unspecified)	i	-6	110	142
CC1(C(=O)Nc2ccc3c(c2)OCO3)CCN1C(=O)CCc1ccc(Cl)cc1Cl (stereo unspecified)	i	.	.	.
